From ChEMBL document CHEMBL3414472, “Synthesis, SAR, and series evolution of novel oxadiazole-containing 5-lipoxygenase activating protein inhibitors: discovery of 2-[4-(3-{(r)-1-[4-(2-amino-pyrimidin-5-yl)-phenyl]-1-cyclopropyl-ethyl}-[1,2,4]oxadiazol-5-yl)-pyrazol-1-yl]-N,N-dimethyl-acetamide (BI 665915)” (J Med Chem, 2015)

Experiments:
[1] = system: Hepatocyte; assay: Unbound clearance in human hepatocytes at 1 uM measured over 6 hrs by LC/MS analysis relative to hepatic blood flow; type: ADME, cell-based, Liver
Method in brief: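 Cryopreserved human hepatocytes (1 million cells/mL) with 1 µM compound at 37 °C for 6 h; compound remaining measured by LC/MS over a duplicate 6-timepoint (0 to 6 h) curve. Clearance derived from the ln(% remaining) vs time slope and corrected by the human plasma unbound fraction; expressed as percent of hepatic blood flow.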

[2] = Volume of distribution at steady state in dog at 1 mg/kg, iv and 10 mg/kg, po; type: ADME, organism-based, Canis lupus familiaris; conditions: in vivo, read-out: Vdss
Method in brief: (§1)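 iv 1 mg/kg in 70 % PEG; po 10 mg/kg as suspension in 0.5 % methyl cellulose/0.015 % Tween. Blood sampled at 11 timepoints (0, 5, 15, 30 min, 1, 2, 4, 6, 8, 12, 24 h) per dose; mean of n = 3. Clearance expressed as percent of hepatic blood flow.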

[3] = Oral bioavailability in cynomolgus monkey at 10 mg/kg; type: ADME, organism-based, Macaca fascicularis; conditions: in vivo; method in brief: as §1
[4] = molecular target: hERG (KCNH2) (Homo sapiens, UniProt Q12809); assay: Inhibition of human ERG expressed in HEK293 cells assessed as change in tail current at 11 uM by manual patch clamp assay relative to control; type: cell-based; conditions: HEK293 cells that express hERG
Chain of hERG (KCNH2) (Q12809 whole entry, the tested form may be a part): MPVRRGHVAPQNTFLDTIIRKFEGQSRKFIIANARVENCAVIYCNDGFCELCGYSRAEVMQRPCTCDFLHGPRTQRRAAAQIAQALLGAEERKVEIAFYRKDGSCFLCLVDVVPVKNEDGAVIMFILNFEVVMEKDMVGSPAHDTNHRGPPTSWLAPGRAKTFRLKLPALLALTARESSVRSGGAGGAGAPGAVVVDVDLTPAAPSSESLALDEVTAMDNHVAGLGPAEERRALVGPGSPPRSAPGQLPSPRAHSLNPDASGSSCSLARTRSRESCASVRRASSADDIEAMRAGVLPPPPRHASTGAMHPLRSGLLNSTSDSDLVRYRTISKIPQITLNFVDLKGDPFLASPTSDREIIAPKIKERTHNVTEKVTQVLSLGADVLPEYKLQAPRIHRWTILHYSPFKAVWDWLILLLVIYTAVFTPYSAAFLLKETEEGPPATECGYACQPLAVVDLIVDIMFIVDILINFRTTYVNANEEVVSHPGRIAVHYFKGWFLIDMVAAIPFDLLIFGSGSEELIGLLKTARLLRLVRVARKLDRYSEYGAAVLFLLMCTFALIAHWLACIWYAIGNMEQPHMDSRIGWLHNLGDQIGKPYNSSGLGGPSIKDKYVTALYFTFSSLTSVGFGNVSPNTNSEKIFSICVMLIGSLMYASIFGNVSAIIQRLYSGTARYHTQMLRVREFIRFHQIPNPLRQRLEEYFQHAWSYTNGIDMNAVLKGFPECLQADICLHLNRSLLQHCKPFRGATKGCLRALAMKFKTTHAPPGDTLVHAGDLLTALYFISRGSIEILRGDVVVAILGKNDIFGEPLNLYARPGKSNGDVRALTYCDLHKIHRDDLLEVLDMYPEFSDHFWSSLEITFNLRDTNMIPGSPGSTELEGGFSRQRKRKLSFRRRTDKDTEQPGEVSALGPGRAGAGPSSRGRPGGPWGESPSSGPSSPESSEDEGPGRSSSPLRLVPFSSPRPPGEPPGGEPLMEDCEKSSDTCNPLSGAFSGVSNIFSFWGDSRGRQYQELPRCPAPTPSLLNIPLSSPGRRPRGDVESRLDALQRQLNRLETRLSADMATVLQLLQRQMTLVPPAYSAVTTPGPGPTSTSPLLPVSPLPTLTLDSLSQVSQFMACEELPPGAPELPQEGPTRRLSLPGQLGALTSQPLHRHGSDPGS
Method in brief: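 Whole-cell manual patch clamp on HEK293 cells stably expressing human ERG, at room temperature (20-22 °C) in a perfusion chamber. Change in hERG tail current amplitude during the hyperpolarizing step measured with escalating compound concentrations.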

[5] = molecular target: T1, Cytosolic phospholipase A2 (Homo sapiens) (UniProt P47712); assay: Inhibition of phospholipase A2 (unknown origin) at 10 uM relative to control
T1 sequence (whole entry): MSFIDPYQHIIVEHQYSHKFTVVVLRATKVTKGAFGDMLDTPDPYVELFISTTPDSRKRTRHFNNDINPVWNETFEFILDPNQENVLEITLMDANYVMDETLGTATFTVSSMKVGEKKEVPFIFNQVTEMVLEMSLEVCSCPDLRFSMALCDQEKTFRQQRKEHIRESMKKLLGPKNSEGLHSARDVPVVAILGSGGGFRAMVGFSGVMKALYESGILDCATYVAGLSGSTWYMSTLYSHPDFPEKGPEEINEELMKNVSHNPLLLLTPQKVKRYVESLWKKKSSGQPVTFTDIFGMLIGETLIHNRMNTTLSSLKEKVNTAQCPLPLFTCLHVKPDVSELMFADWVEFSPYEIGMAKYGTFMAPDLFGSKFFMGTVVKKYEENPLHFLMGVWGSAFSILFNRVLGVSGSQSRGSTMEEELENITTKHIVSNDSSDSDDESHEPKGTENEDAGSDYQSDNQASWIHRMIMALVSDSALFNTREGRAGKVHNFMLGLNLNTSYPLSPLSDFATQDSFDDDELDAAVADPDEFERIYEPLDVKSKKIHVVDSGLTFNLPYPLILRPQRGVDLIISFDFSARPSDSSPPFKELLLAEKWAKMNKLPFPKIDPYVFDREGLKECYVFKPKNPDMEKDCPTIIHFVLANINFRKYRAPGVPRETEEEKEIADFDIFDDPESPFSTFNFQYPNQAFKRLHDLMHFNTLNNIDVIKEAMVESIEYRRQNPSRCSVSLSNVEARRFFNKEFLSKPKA

[6] = system: Canis familiaris; assay: Clearance in dog at 1 mg/kg, iv and 10 mg/kg, po relative to hepatic blood flow; type: ADME, organism-based, Canis lupus familiaris, Liver; conditions: in vivo; method in brief: as §1
[7] = Mean residence time in cynomolgus monkey at 1 mg/kg, iv; type: ADME, organism-based, Macaca fascicularis; parameters: dose 1 mg/kg, route intravenous; conditions: in vivo; method in brief: as §1
[8] = system: Mus musculus; assay: In vivo inhibition of FLAP in C57BL/6 mouse assessed as LTB4 production in calcimycin-stimulated whole blood at 100 mg/kg, po after 2 hrs by ELISA (reference value: 100 +/- 13.3%); type: functional; parameters: scale not given: the % may be the effect or the level left
[9] = Volume of distribution at steady state in rat at 1 mg/kg, iv and 10 mg/kg, po; type: ADME, organism-based; conditions: in vivo, read-out: Vdss; method in brief: as §1
[10] = molecular target: CYP3A4 (Homo sapiens, UniProt P08684); assay: Induction of CYP3A4 in human hepatocytes using midazolam as substrate assessed as formation of 1'-hydroxymidazolam up to 30 uM preincubated for 48 hrs followed by substrate addition measured up to 120 mins relative to control; type: ADME, cell-based, Hepatocyte; conditions: probe midazolam, read-out: FC
Chain of CYP3A4 (P08684 whole entry): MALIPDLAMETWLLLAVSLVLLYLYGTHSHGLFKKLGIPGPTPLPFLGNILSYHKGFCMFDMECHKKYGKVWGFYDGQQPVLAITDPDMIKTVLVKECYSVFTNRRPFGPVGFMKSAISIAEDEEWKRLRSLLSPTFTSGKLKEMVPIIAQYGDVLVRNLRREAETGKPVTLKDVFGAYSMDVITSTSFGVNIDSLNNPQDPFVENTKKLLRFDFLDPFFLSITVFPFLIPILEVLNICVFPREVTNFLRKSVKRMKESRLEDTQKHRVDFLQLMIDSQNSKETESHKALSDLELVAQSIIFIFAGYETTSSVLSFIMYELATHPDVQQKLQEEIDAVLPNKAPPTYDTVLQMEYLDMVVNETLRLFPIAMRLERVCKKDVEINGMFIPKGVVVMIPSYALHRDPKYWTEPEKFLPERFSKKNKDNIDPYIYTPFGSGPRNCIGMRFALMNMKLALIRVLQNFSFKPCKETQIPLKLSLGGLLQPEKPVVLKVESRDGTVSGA
Method in brief: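 Freshly plated, sandwich-cultured, single-donor human hepatocytes were exposed to compound or rifampicin (25 µM) for 48 h, with medium and dosing agent renewed every 24 h. The linear slope of 1'-hydroxymidazolam formation over time (to 120 min) was determined. Fold induction is the compound slope divided by the solvent control slope.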

[11] = molecular target: T2, Cytochrome P450 3A4 (Homo sapiens, UniProt P08684); assay: Time-dependent inhibition of CYP3A4 in human liver microsomes using midazolam as substrate up to 100 uM by LC/MS/MS analysis; type: ADME
T2 sequence (P08684 whole entry): as above
Method in brief: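 Primary incubation: 0.1 mg/ml human liver microsomes, 100 mM phosphate pH 7.4, 1 mM NADPH, 37 °C, compound 0 to 100 µM (7 concentrations). Aliquots taken at 0, 1, 3, 5, 15, 30 min into secondary incubation with 15 µM midazolam and 1 mM NADPH, quenched after 8 min; 1'-hydroxymidazolam measured by LC/MS/MS against a d4 internal standard.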

[12] = Oral bioavailability in rat at 10 mg/kg; type: ADME, organism-based; conditions: in vivo; method in brief: as §1
[13] = Permeability across apical to basolateral side in human Caco2 cells measured up to 2 hrs by LC/MS/MS analysis; type: ADME, cell-based; conditions: Caco-2, read-out: permeability
Method in brief: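 Caco-2 cells seeded at 1-2 x 10^5 cells/cm2 on 0.4 µm PET filter inserts, cultured 10 to 25 days. Compound in HTP-4 buffer applied to apical donor side; donor sampled at start and end, receiver sampled over up to 2 h; quantified by LC/MS/MS. Duplicate 6-timepoint (0 to 2 h).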

[14] = molecular target: T3, Leukotriene B4 receptor 2 (Homo sapiens) (UniProt Q9NPC1); assay: Inhibition of BLT2 (unknown origin) at 10 uM relative to control
T3 sequence (whole entry): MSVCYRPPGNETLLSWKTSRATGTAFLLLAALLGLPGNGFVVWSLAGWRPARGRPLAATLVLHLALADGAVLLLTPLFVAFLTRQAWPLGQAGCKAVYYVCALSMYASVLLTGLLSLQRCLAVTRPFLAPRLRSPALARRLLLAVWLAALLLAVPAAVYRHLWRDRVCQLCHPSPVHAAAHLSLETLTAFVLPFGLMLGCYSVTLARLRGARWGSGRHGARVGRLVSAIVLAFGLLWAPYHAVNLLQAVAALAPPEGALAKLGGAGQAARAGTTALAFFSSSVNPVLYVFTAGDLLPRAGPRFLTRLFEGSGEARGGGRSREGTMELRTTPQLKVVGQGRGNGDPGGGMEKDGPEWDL

[15] = molecular target: T2, Cytochrome P450 3A4; assay: Inhibition of CYP3A4 in human liver microsomes using midazolam as substrate preincubated for 10 mins followed by NADPH addition measured after 6 mins; type: ADME
Method in brief: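 Human liver microsomes (0.05 mg/mL protein) with cocktail substrates: 4 µM diclofenac (2C9), 3 µM dextromethorphan (2D6), 2.5 µM midazolam (3A4). Compound in 0.1 M potassium phosphate pH 7.4 preincubated 10 min at 37 °C; NADPH added, reaction 6 min at 37 °C.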

CL free [1]: 8.7%
Vd [2]: 1.2 L/kg
bioavailability [3]: 45%
inhibition [5]: < 50%
CL [6]: 2.8%
MRT [7]: 4.8 h
Vd [9]: 0.9 L/kg
fold induction at 2 h [10]: 2
TDI [11]: Not Active
bioavailability [12]: 63%
Papp A→B at 2 h [13]: 34 ×10⁻⁶ cm/s
inhibition [14]: < 50%
IC50 [15]: > 30 µM
Structure (SMILES): CN(C)C(=O)Cn1cc(-c2nc([C@@](C)(c3ccc(-c4cnc(N)nc4)cc3)C3CC3)no2)cn1 [BI 665915]
inhibition at 11 µM [4]: 11%
Activity [8]: 5.1%
